{
  "source": "ChEMBL document CHEMBL4196017",
  "about": "“Design, synthesis and identification of silicon-containing HCV NS5A inhibitors with pan-genotype activity” (Eur J Med Chem, 2018)",
  "key": {"[1]": {"biological_target": "T1, Nonstructural protein 5A (Hepatitis C virus) (UniProt Q5L478)", "T1 sequence (whole entry)": "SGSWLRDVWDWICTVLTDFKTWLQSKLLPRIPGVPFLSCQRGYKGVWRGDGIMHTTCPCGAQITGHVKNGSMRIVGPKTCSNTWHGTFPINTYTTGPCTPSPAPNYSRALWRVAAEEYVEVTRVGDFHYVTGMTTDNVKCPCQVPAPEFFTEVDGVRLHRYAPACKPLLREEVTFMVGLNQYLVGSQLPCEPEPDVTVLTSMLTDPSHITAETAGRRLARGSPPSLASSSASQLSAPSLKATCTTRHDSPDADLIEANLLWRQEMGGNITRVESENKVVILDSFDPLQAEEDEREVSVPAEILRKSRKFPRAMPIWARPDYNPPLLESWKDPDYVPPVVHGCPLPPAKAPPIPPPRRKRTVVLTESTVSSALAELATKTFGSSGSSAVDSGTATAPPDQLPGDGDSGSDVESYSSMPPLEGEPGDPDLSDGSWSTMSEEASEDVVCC", "assay": "Potency index, ratio of ombitasvir IC50 to compound IC50 for inhibition of NS5A in HCV genotype 3a infected in human HuH7 replicon cells expressing HCV genotype 1b chimeric replicon", "format": "cell-based", "settings": "Hepatitis C virus subtype 3a"}, "Mus musculus [2]": {"tested_on": "Mus musculus", "assay": "Toxicity in ICR mouse assessed as hemoglobin concentration at 150 mg/kg, po administered via gavage once daily for 14 days (reference value: 157.4 +/- 15.5 g/L)", "format": "organism-based", "settings": "in vivo, 336 h", "summary_of_the_method": "(§1)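 Haematology on abdominal aortic blood taken at necropsy under ether anaesthesia after 14 daily gavage doses (20 ml/kg) in ICR mice, 5 per sex per group, vehicle control. Parameters: WBC, RBC, haemoglobin, platelets, reticulocyte ratio and differential leukocyte counts; mean ± SD, n = 10.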"}, "Mus musculus [3]": {"tested_on": "Mus musculus", "assay": "Toxicity in ICR mouse assessed as platelet count at 150 mg/kg, po administered via gavage once daily for 14 days (reference value: 1260.3 +/- 137.87 10^9/L)", "format": "organism-based", "settings": "in vivo, 336 h", "summary_of_the_method": "as §1"}, "Mus musculus [4]": {"tested_on": "Mus musculus", "assay": "Toxicity in ICR mouse assessed as gamma glutamyltransferase level in serum at 150 mg/kg, po administered via gavage once daily for 14 days (reference value: 0 U/L)", "format": "organism-based", "settings": "in vivo, 336 h"}, "Mus musculus [5]": {"tested_on": "Mus musculus", "assay": "Toxicity in ICR mouse assessed as alkaline phosphatase level in serum at 150 mg/kg, po administered via gavage once daily for 14 days (reference value: 114.44 +/- 21.78 U/L)", "format": "organism-based", "settings": "in vivo, 336 h", "summary_of_the_method": "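ICR mice, 5 males + 5 females per group, dosed by gavage once daily at 150 mg/kg (20 ml/kg) or vehicle for 14 days; killed after the 14th dose; blood from abdominal aorta under ether anaesthesia for hematology and clinical chemistry; mean ± SD, n = 10.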"}, "Mus musculus [6]": {"tested_on": "Mus musculus", "assay": "Toxicity in ICR mouse assessed as direct bilirubin level in serum at 150 mg/kg, po administered via gavage once daily for 14 days (reference value: 7.6 +/- 0.59 umol/L)", "format": "organism-based", "settings": "in vivo, 336 h"}, "Mus musculus [7]": {"tested_on": "Mus musculus", "assay": "Toxicity in ICR mouse assessed as triglyceride level at 150 mg/kg, po administered via gavage once daily for 14 days (reference value: 1.67 +/- 0.32 mmol/L)", "format": "organism-based", "settings": "in vivo, 336 h"}, "Mus musculus [8]": {"tested_on": "Mus musculus", "assay": "Toxicity in ICR mouse assessed as spleen weight at 150 mg/kg, po administered via gavage once daily for 14 days (reference value: 0.355 +/- 0.1 g)", "format": "organism-based", "settings": "in vivo, 336 h"}, "Mus musculus [9]": {"tested_on": "Mus musculus", "assay": "Toxicity in ICR mouse assessed as kidney weight at 150 mg/kg, po administered via gavage once daily for 14 days (reference value: 1.51 +/- 0.211 g)", "format": "organism-based", "settings": "in vivo, 336 h"}, "Mus musculus [10]": {"tested_on": "Mus musculus", "assay": "Toxicity in ICR mouse assessed as thymus weight at 150 mg/kg, po administered via gavage once daily for 14 days (reference value: 0.289 +/- 0.081 g)", "format": "organism-based", "settings": "in vivo, 336 h"}},
  "data": [
    {"smiles": "CC[Si](CC)(CC)c1ccc(N2[C@H](c3ccc(NC(=O)[C@@H]4CCCN4C(=O)[C@@H](NC(=O)OC)C(C)C)cc3)CC[C@H]2c2ccc(NC(=O)[C@@H]3CCCN3C(=O)[C@@H](NC(=O)OC)C(C)C)cc2)cc1", "values": [
      {"measurement": "Ratio IC50", "setting": "[1]", "result": 8.6},
      {"measurement": "Activity", "setting": "Mus musculus [2]", "result": 154.6, "unit": "g/L"},
      {"measurement": "Activity", "setting": "Mus musculus [3]", "result": 1263.4, "unit": "×10⁹ /L"},
      {"measurement": "Activity", "setting": "Mus musculus [4]", "result": 0.03, "unit": "U/L"},
      {"measurement": "Activity", "setting": "Mus musculus [5]", "result": 105.7, "unit": "U/L"},
      {"measurement": "Activity", "setting": "Mus musculus [6]", "result": 8.57, "unit": "µmol/L"},
      {"measurement": "Activity", "setting": "Mus musculus [7]", "result": 1.53, "unit": "mmol/L"},
      {"measurement": "Activity", "setting": "Mus musculus [8]", "result": 0.345, "unit": "g"},
      {"measurement": "Activity", "setting": "Mus musculus [9]", "result": 1.579, "unit": "g"},
      {"measurement": "Activity", "setting": "Mus musculus [10]", "result": 0.24, "unit": "g"}
    ]}
  ]
}
